Assay outcomes as filed in PubChem BioAssay.
In the library only some 1.6% were active in any assay of this set; here they are far more common.
ABCG2 block = ABCG2 efflux pump inhibitors, primary screen, multiplex with ABCB1, IgMXP3 cells, flow cytometry; Broad substrate specificity ATP-binding cassette transporter ABCG2 (Homo sapiens), Q9UNQ0; JC-1 efflux; inhibition, % at 6.6 µM; 190,000 compounds, 0.1% hits; AID 1325, 2008;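 active = inhibition above 80%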;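 also: 0% = DMSO and 100% = nicardipine control wells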
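Incubation: cells with compound and JC-1, 10 min at 25 °C, rotating, no wash / Test system: IgMXP3 (ABCG2) plus far-red-tagged CCRF-Adr (ABCB1) cells / Compound dosing: one concentration, 6.6 µM final / Also added: JC-1 fluorescent substrate / Evaluation: efflux inhibition in percent versus controls / Detection: flow cytometry, 530 nm JC-1 signal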
ABCB1 block = ABCB1 efflux pump inhibitors, primary screen, cell-based, multiplex, flow cytometry, ABCG2 counter-screen | AID 1326, 2008 | inhibition, % at 6.6 µM | ATP-dependent translocase ABCB1 (Homo sapiens), P08183 | CCRF-Adr cells, JC-1 efflux | 190,000 compounds, 0.067% hits; in the data active = inhibition above about 40%;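 also: 0% = vehicle and 100% = reference inhibitor; higher value means more JC-1 retained so stronger ABCB1 efflux block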
Diaph inh CS = diaphorase inhibitors and chemical oxidizers, primary screen, counter-screen for diaphorase-coupled primary assays, biochemical, uHTS, resorufin fluorescence | diaphorase resazurin-to-resorufin fluorescence, NADH, 16 min; bacterial (C. kluyveri) enzyme, not human | inhibition, % at 20 µM | AID 1217, 2008 | 190,000 compounds, 0.69% hits;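 active = primary screen inhibition at 20 µM above a set limit, cut at about 50% in these data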;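 also: plate controls were DMSO with full reaction for no effect and wells lacking NADH for full effect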
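controls = No-NADH positive control and DMSO neutral control | system = Clostridium kluyveri diaphorase enzyme | timing = reaction incubation of 16 min at room temperature | signal = resorufin fluorescence 544/590 nm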
NCF1 inh = p47phox/p22phox peptide binding inhibitors, primary screen, biochemical, uHTS, NADPH oxidase regulatory subunit; Neutrophil cytosol factor 1 (Homo sapiens), P14598; fluorescence polarization, 2 h; inhibition, % at 24.7 µM; 220,000 compounds, 0.53% hits; AID 1274, 2008;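 active = inhibition above about 30%, limit read from the data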;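 also: 0% = p47phox with labelled peptide and 100% = labelled peptide alone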
Diaphorase act = compounds boosting diaphorase resazurin reduction – biochemical, uHTS, resorufin fluorescence, counter-screen for diaphorase-coupled primary assays, primary screen; Diaphorase/resazurin coupled assay, 16 min; active compounds read high; 1 = vehicle wells, 0 = NADH-free wells; activation factor at 20 µM; 190,000 compounds, 0.005% hits;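 active = diaphorase activity raised at least twofold by the compound at 20 µM; inactive = activation factor below 2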
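Material: purified diaphorase enzyme from Clostridium kluyveri; Also added: 0.114 mM NADH and 0.1 mM resazurin, final amounts; Doses: single compound dose of 20 µM, 1% DMSO final; Times: 16 min enzyme reaction, ambient temperature; Detection: resorufin fluorescence, excitation 544 nm, emission 590 nm; Measure: increased resorufin signal from activators or reducing compounds.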
HMGR II inh = inhibitors of E. faecalis class II HMGR, primary screen, biochemical, Enterococcus faecalis; purified E. faecalis HMGR, NADPH absorbance 340 nm kinetic; inhibition, % at 10 µM; 190,000 compounds, 0.41% hits;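 active = inhibition above a set limit, the median over all tested compounds plus 3 SD, cut at about 9.5% in these data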;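 also: enzyme runs in reverse so mevalonate oxidation gives rising NADPH absorbance; 0% = complete reaction with DMSO and 100% = background rate lacking mevalonate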
Active calls of the source: *; / = no result shown; ! = a repeat was not active.

SMILES | ABCG2 block | ABCB1 block | Diaph inh CS | NCF1 inh | Diaphorase act | HMGR II inh
C=CCn1c(CC(=O)OC)csc1=Nc1ccc(C(C)=O)cc1 | 3 | 1 | 15 | -8 | 0.8 | -4
CCOC(=O)C1=C(C)OC(N)=C(C#N)C1c1cc(C)sc1C (stereo unspecified) | 1 | 0 | -1 | -12 | 1 | 0
CCSc1nnc(NC(=O)CN2C(=O)C3CC=CCC3C2=O)s1 (stereo unspecified) | 2 | -1 | 3 | -10 | 1 | 14*
COc1cc(OC)cc(C(=O)NCC(=O)OCc2nc3ccccc3s2)c1 | 4 | 0 | 13 | -18 | 0.9 | -4
C=CCN=c1scc(-c2ccco2)n1/N=C/c1ccc(O)c(O)c1O | / | / | / | -11 | / | /
CC(CCc1ccccc1)NC(=O)c1ccc(C(=O)NC(C)CCc2ccccc2)cc1 (stereo unspecified) | 23 | 8 | 14 | 1 | 0.9 | 2
Cc1ccc(Cl)cc1NC(=O)COC(=O)C12CC3CC(CC(C3)C1)C2 | 7 | 2 | 16 | -15 | 0.8 | 14*!
CCC(C)(C)NC(=O)C(c1ccc(OC)cc1)N(CCOC)C(=O)CCC(=O)Nc1nccs1 (stereo unspecified) | 1 | 0 | -28 | -1 | 1.3 | 10*
COc1ccccc1-c1noc(-c2ccco2)n1 | 31 | 1 | 9 | -17 | 0.9 | 0
CC(=O)NCCCC(=O)NC(CCC(=O)OCc1ccccc1)C(=O)OCc1ccccc1 (stereo unspecified) | 6 | 0 | 2 | 2 | 1 | 0
CC(/C=N/n1c(-c2cc(C)[nH]n2)n[nH]c1=S)=C\c1ccccc1 | 0 | 0 | 51* | 9 | 0.5 | -10
COC(=O)C1=C(C)N(c2ccc(OC)cc2)C(C)=C(C(=O)OC)C1c1ccccc1 | / | / | / | -8 | / | /
Cc1ccc(-c2nc3cccnc3s2)cc1NS(=O)(=O)c1ccc2c(c1)OCCO2 | 1 | 1 | 5 | -55 | 1 | -8
Clc1cccc(-c2nc3nc4ccccc4nc3n2Cc2ccccc2)c1 | -3 | -1 | 6 | -6 | 0.9 | -5
COc1cccc(CN2CCN(Cc3cc4ccccc4[nH]3)CC2CCO)c1 (stereo unspecified) | / | / | / | -19 | / | /
Nc1ccc(N)c(C(=O)O)c1 | / | / | / | 41* | / | /
O=C(CCN1CCCCC1)Nc1ccc(Br)cc1 | 14 | 1 | -10 | -9 | 1.1 | 7
S=c1[nH]nc(-c2ccco2)n1/N=C/C=C/c1ccccc1 | -1 | 0 | 57* | -2 | 0.4 | /
CCOCC(=O)OCC(=O)Nc1cc(OC)c([N+](=O)[O-])cc1C | 8 | 1 | 4 | -34 | 1 | 21*
Cn1cccc1Cc1nnc(SCC(=O)N2CCCCCC2)n1CCc1ccccc1 | 2 | 1 | 23 | -7 | 0.8 | -2
COc1ccccc1NC(=O)c1ccc(CN2CCOCC2)cc1 | 0 | 0 | -5 | 66* | 1.1 | 0
CC(C)N=c1scc(-c2ccco2)n1/N=C/c1ccc(O)c(O)c1 | -1 | 0 | 59* | -6 | 0.4 | -2
O=C(N/N=C/c1c(O)ccc2ccccc12)c1ccc[n+](CCO)c1 | 23 | 0 | 54* | 16 | 0.5 | 2
CCOC(=O)c1c(C)oc2c1c(CN1CCN(CCO)CC1)c(O)c1ccccc12 | 2 | 0 | 61* | 38* | 0.4 | -1
O=C(NNc1cc(N2CCOCC2)nc(N2CCOCC2)n1)c1ccc([N+](=O)[O-])cc1 | 2 | 0 | 39 | 49* | 0.6 | -6
SMILES | ABCG2 block | ABCB1 block | Diaph inh CS | NCF1 inh | Diaphorase act | HMGR II inh
O=C(CSc1nnc(Cc2ccccc2)n1C1CCCCC1)N1CCOCC1 | 2 | 1 | 9 | 98* | 0.9 | -3
CCn1c(CCCCc2n[nH]c(=S)n2CC)n[nH]c1=S | 7 | 1 | 11 | -7 | 0.9 | 8
CCCC(=O)OCCNc1cc(SCCC(=O)OC)c2nonc2c1[N+](=O)[O-] | 2 | 3 | 75* | 2 | 0.2 | -2
O=C(COC(=O)c1cc(S(=O)(=O)N2CCCCC2)ccc1N1CCOCC1)NC1CCS(=O)(=O)C1 (stereo unspecified) | -2 | 0 | 4 | 0 | 1 | 14*
Cc1ccc(/C=N/n2c(-c3ccncc3)n[nH]c2=S)cc1 | -6 | -2 | 60* | 10 | 0.4 | 3
CCN1CCCc2cc(CN(CCN3CCOCC3)C(=S)Nc3cc(F)cc(F)c3)ccc21 | 2 | 5 | 17 | -17 | 0.8 | -1
COc1ccc(/C=C/C(=O)NCc2cn(C)nc2C)cc1COc1ccc(Cl)cc1Br | 17 | 8 | 4 | -4 | 1 | 4
Cc1ccc(S(=O)(=O)N(C)c2ccc(C(=O)N3CCCCC3)cc2)cc1 | 5 | 1 | 5 | -3 | 0.9 | 2
COc1cc(/C=C2\CC/C(=C\c3cc(OC)c(OC)c(OC)c3)C2=O)cc(OC)c1OC | -14 | 0 | 18 | -6 | 0.8 | -2
CCc1ccc(N2CC(C(=O)N/N=C/c3cc([N+](=O)[O-])ccc3O)CC2=O)cc1 (stereo unspecified) | -2 | 0 | 51* | -29 | 0.5 | -3
COc1ccc2nc(NC(=O)Nc3cccc4ccccc34)sc2c1 | -2 | -1 | 28 | -13 | 0.7 | 5
CCC1CCCCN1CCCNC(=O)CCCOc1cc(=O)n(C)c2ccccc12 (stereo unspecified) | 0 | 0 | -1 | -13 | 1 | -1
O=C(/C=C/c1ccccc1)NC(=S)NNC(=O)c1cccnc1 | 2 | 0 | 81* | -6 | 0.2 | -3
Cc1noc(C)c1C(=O)N1CCN(c2ncccn2)CC1 | 1 | 0 | 11 | -3 | 0.9 | -5
CCn1nc(C)c(NC(=O)/C=C/c2ccc(OC)c(COc3ccc(Cl)cc3Br)c2)c1C | 10 | 6 | -10 | 71* | 1.1 | 0
CCOc1ccc(OCc2ccc(C(=O)N3CCCC3)o2)cc1 | 7 | 41* | 18 | -11 | 0.8 | 0
Cc1ccccc1NC(=O)c1sc(Cl)nc1-c1ccccc1 | 2 | 0 | 8 | 68* | 0.9 | -5
